Screens from PubChem.
UCH37 DUB inh: inhibitors of human deubiquitinating enzyme UCH37 | inhibition, % (concentration not given with the values) | purified proteasome/UCH37, Ub-AMC cleavage fluorescence | actives 0.33% (n = 330,000);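 active means mean inhibition over replicate wells above about 20%, limit read from the data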;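 further: 0% = compound-free wells with enzyme and 100% = wells lacking proteasome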
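Material: Human UCH37 enzyme supplied as purified proteasome complex | Schedule: 30 min compound-proteasome preincubation then 25 min substrate reaction, room temperature | Detection: AMC fluorescence from Ub-AMC cleavage, excitation 355 nm, emission 460 nm | Benchmarks: Wells without proteasome as full block, compound-free enzyme plus substrate as uninhibited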
MEKK2mut PB1 HTS: signal of MEK5 binding to mutant human MEKK2 PB1 domain. bead flow cytometry, Alexa488-MEK5 binding to MEKK2 mutant. percent response, % at 10 µM. actives 0.35% (n = 290,000); in the data active means percent response above about 24%, passing the limit was not always enough
MEKK2wt PB1 HTS: raises or lowers MEK5 binding to wildtype human MEKK2 PB1 domain; binding response (% of control), % at 10 µM; AID 1531; bead flow cytometry, Alexa488-MEK5 binding to MEKK2 WT; actives lie on both sides; actives 1.1% (n = 290,000); in the data active means binding response below about 67% or above about 130%
MEKK3 PB1 HTS: MEKK3-MEK5 PB1 interaction, increase or decrease | Q99759 | bead-based flow cytometry, Alexa488-MEK5 binding to MEKK3; actives lie on both sides; 0 = blocked by unlabeled MEK5, 100 = vehicle | binding response (% of control), % at 10 µM | actives 1.4% (n = 290,000);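 active means binding response more than 3 SD above or below the average of its plate-row segment, actives on both sides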;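 further: Alexa488 bead fluorescence after subtracting the streptavidin-only scavenger bead signal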
Target sequence (Q99759 whole entry, looked up): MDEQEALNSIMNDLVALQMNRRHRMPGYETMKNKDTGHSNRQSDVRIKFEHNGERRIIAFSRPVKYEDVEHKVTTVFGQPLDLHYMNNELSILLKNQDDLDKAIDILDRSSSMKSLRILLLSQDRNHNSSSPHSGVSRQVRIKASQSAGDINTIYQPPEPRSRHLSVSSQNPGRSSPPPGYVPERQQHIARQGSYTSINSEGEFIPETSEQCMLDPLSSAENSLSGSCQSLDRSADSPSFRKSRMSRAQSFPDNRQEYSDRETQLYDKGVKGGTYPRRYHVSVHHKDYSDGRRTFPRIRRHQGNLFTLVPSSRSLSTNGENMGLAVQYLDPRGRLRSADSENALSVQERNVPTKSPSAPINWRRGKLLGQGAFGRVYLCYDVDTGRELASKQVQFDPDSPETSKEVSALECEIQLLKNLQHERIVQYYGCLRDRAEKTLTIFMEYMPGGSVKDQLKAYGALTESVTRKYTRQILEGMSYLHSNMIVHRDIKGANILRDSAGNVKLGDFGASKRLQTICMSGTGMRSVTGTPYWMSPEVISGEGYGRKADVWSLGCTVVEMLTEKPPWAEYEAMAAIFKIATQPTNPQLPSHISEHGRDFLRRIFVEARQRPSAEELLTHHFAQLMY
UBC13 inh: inhibitors of human UBC13 polyubiquitin chain formation. P61088. TR-FRET. inhibition, % at 20 µM. actives 0.47% (n = 330,000). AID 485273; in the data active means inhibition above about 45%, passing the limit was not always enough
Apaf-1 inh: human Apaf-1 inhibition; O14727; reconstituted apoptosome caspase-3 activity, DEVD-Rh110 fluorescence; inhibition, % at 20 µM; actives 0.71% (n = 330,000); active means inhibition of at least 40% at 20 µM;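 further: plate controls were DMSO wells for no effect and DEVD-CHO caspase inhibitor wells for full effect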
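System – cell-free apoptosome with Apaf-1, procaspase-3 and caspase-9 · Buffer or medium – pH 7.5 Hepes buffer with CHAPS, BSA, DTT · Also added – cytochrome c with DEVD-Rh110 · Times – 30 min compound preincubation, 50 min activation, room temperature · Technique – Rh110 fluorescence intensity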
Apaf-1 inh conf2: confirmation of Apaf-1 inhibitors; shares compounds with Apaf-1 inh; reconstituted apoptosome, caspase-3 DEVD-Rh110 fluorescence; inhibition, % at 20 µM; actives 25% (n = 1,800); AID 504614;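 active means mean inhibition of at least 40% at 20 µM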;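 further: plate controls were DMSO wells for no effect and DEVD-CHO caspase inhibitor control wells for full effect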
Rh110 quench: counter-screen for Apaf-1 inhibitors: fluorescence interference; activation (fluorescence interference), % at 20 µM; shares compounds with Apaf-1 inh; Rh110 fluorescence interference, quenched caspase reaction; 1,800 tested, under 10 active;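 active means signal rise of 40% or more at 20 µM, treated as a fluorescence artifact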
Apaf1 inh interf: counter-screen for Apaf-1 inhibitors: fluorescence interference, dose response. fluorescence interference counterscreen, Apaf-1 assay format. shares compounds with Apaf-1 inh. IC50, µM. 460 tested, under 10 active; call rule not given here
Active calls of the source: *. Compounds with a hit are over-represented: about 3% of the library has one in this group of screens.

What do the screens show for `CCCCC[n+]1ccn(C2=C([O-])c3ccccc3C(=O)/C2=N\S(=O)(=O)c2ccccc2)c1`?
UCH37 DUB inh: 24*; MEKK2mut PB1 HTS: 3; MEKK2wt PB1 HTS: 106; MEKK3 PB1 HTS: 104; UBC13 inh: -91; Apaf-1 inh: 53*; Apaf-1 inh conf2: 62*; Rh110 quench: 8; Apaf1 inh interf: >100

Results for CC(C)(C)CN1C(=O)C(=O)NC[C@@H]1Cc1ccc(O)cc1 ?
UCH37 DUB inh: 1; MEKK2mut PB1 HTS: 5; MEKK2wt PB1 HTS: 104; MEKK3 PB1 HTS: 107; UBC13 inh: 4; Apaf-1 inh: -1

Results for CCOc1ccc(N(C(=O)c2cnccn2)C(C(=O)NC2CCCCC2)c2ccc(O)cc2)cc1 (stereo not given) ?
UCH37 DUB inh: 1; MEKK2mut PB1 HTS: -9; MEKK2wt PB1 HTS: 89; MEKK3 PB1 HTS: 99; UBC13 inh: -8; Apaf-1 inh: 9

What do the screens show for `Cc1ccc(C(=O)N2CCCN(c3nc4cc5c(cc4cc3C#N)OCO5)CC2)cc1`?
UCH37 DUB inh: -266; MEKK2mut PB1 HTS: 3; MEKK2wt PB1 HTS: 93; MEKK3 PB1 HTS: 99; UBC13 inh: -26; Apaf-1 inh: 67*; Apaf-1 inh conf2: 23; Rh110 quench: -2

How did O=S(=O)(NC1CCCc2ccccc21)c1cnc[nH]1 (stereo not given) do in these assays?
UCH37 DUB inh: 3; MEKK2mut PB1 HTS: 0; MEKK2wt PB1 HTS: 103; MEKK3 PB1 HTS: 103; UBC13 inh: 0; Apaf-1 inh: -13

Results for CC(C)(C)C(=O)[C@@H]1[C@@H]2C(=O)N(C3CCCCC3)C(=O)[C@@H]2[C@H]2c3ccccc3C=CN12 ?
UCH37 DUB inh: 12; UBC13 inh: -16; Apaf-1 inh: 64*; Apaf-1 inh conf2: 60*; Rh110 quench: 4; Apaf1 inh interf: >100

What do the screens show for `CC1=CC(C)(C)N2C(=O)C(=Nc3ccc(O)cc3)c3cccc1c32`?
UCH37 DUB inh: 1; MEKK2mut PB1 HTS: 2; MEKK2wt PB1 HTS: 97; MEKK3 PB1 HTS: 103; UBC13 inh: -28; Apaf-1 inh: 90*; Apaf-1 inh conf2: 15; Rh110 quench: -3

What do the screens show for `COc1ccc(CC(=O)Nc2ccc(-c3nc4cc(C)ccc4o3)c(O)c2)cc1OC`?
UCH37 DUB inh: inactive; UBC13 inh: 1; Apaf-1 inh: 42*; Apaf-1 inh conf2: 6; Rh110 quench: -3

What do the screens show for `O=S1(=O)CC/C(=N\Nc2ccccc2)c2ccsc21`?
MEKK2mut PB1 HTS: 3; MEKK2wt PB1 HTS: 103; MEKK3 PB1 HTS: 103; UBC13 inh: 3; Apaf-1 inh: -5

What do the screens show for `O=C(Cn1cccc1C(=O)c1ccccc1)NCCN1CCOCC1`?
UCH37 DUB inh: 1; MEKK2mut PB1 HTS: 0; MEKK2wt PB1 HTS: 100; MEKK3 PB1 HTS: 97; UBC13 inh: 11; Apaf-1 inh: -4

How did CN1CCN(CCc2nc3cc(NC(=O)COc4ccccc4)ccc3n2C)CC1 do in these assays?
UCH37 DUB inh: 5; UBC13 inh: 9; Apaf-1 inh: 57*; Apaf-1 inh conf2: 21; Rh110 quench: 3

Results for C=CCNC(=S)N/N=C/c1ccc(-c2ccc(Br)cc2)o1 ?
MEKK2mut PB1 HTS: -2; MEKK2wt PB1 HTS: 96; MEKK3 PB1 HTS: 104; UBC13 inh: 13; Apaf-1 inh: 9

What do the screens show for `O=C(O)c1ccc(NC2=C(Cl)C(=O)c3ccccc3C2=O)cc1`?
UCH37 DUB inh: 16; MEKK2mut PB1 HTS: -1; MEKK2wt PB1 HTS: 98; MEKK3 PB1 HTS: 101; UBC13 inh: -84; Apaf-1 inh: 30

How did CCOC(=O)c1c(NC(C)=O)sc2c(O)cccc12 do in these assays?
UCH37 DUB inh: 2; MEKK2mut PB1 HTS: 3; MEKK2wt PB1 HTS: 96; MEKK3 PB1 HTS: 97; UBC13 inh: 30; Apaf-1 inh: 7

Results for CCOC(=O)C1Nc2ccccc2C2C(O)C(O)CC12 (stereo not given) ?
UCH37 DUB inh: 3; MEKK2mut PB1 HTS: 2; MEKK2wt PB1 HTS: 107; MEKK3 PB1 HTS: 99; UBC13 inh: -27; Apaf-1 inh: 66*; Apaf-1 inh conf2: 18; Rh110 quench: -7

Results for CC1=NN(c2ccc(C)cc2)C(=O)/C1=C/c1ccc(-c2cc([N+](=O)[O-])ccc2O)o1 ?
UCH37 DUB inh: 3; MEKK2mut PB1 HTS: -8; MEKK2wt PB1 HTS: 86; MEKK3 PB1 HTS: 89; UBC13 inh: -66; Apaf-1 inh: 15

How did Cn1c(Cc2ccccc2)n[nH]c1=S do in these assays?
UCH37 DUB inh: 2; MEKK2mut PB1 HTS: -1; MEKK2wt PB1 HTS: 100; MEKK3 PB1 HTS: 100; UBC13 inh: 9; Apaf-1 inh: 42*; Apaf-1 inh conf2: 2; Rh110 quench: 2

How did COCC(C)N1C(=O)Cc2c1nc(N)c1c(N)nc(N3CCN(c4ccccc4F)CC3)c(C#N)c21 (stereo not given) do in these assays?
UCH37 DUB inh: -28; MEKK2mut PB1 HTS: -8; MEKK2wt PB1 HTS: 89; MEKK3 PB1 HTS: 97; UBC13 inh: -74; Apaf-1 inh: 97*; Apaf-1 inh conf2: 25; Rh110 quench: 5

What do the screens show for `CCNCc1cc(Br)c(OCC(=O)Nc2ccccc2)c(OC)c1`?
UCH37 DUB inh: 3; MEKK2mut PB1 HTS: 4; MEKK2wt PB1 HTS: 110; MEKK3 PB1 HTS: 98; UBC13 inh: 13; Apaf-1 inh: 10

How did O=C(N/N=C\C=C\c1ccc([N+](=O)[O-])o1)c1cccs1 do in these assays?
MEKK2mut PB1 HTS: 2; MEKK2wt PB1 HTS: 93; MEKK3 PB1 HTS: 96; UBC13 inh: -25; Apaf-1 inh: 49*; Apaf-1 inh conf2: 8; Rh110 quench: 6

How did CC(C)(C)NC(=O)C[C@H]1C[C@H](C(=O)N2CCOCC2)[C@@]2(CCC3CCCC3)c3[nH]c4ccc(Cl)cc4c3CCN2C1=O do in these assays?
UCH37 DUB inh: 3; Apaf-1 inh: 44*; Apaf-1 inh conf2: 28; Rh110 quench: 20

How did O=C(CSc1nc(=O)n2ccccc2n1)NCc1ccccc1Cl do in these assays?
UCH37 DUB inh: -11; UBC13 inh: -3; Apaf-1 inh: 48*; Apaf-1 inh conf2: -6; Rh110 quench: -1
